According to ChEMBL document CHEMBL1828603, “Synthesis, antimicrobial activity and possible mechanism of action of 9-bromo-substituted indolizinoquinoline-5,12-dione derivatives” (2011):
≈ marks a conversion by molar mass, not a printed value. Calls of active or inactive are those of the source. No cut-off for these calls is given here.

Tests used:
Escherichia coli [1] = experiment: Inhibition of Escherichia coli topoisomerase 4-mediated relaxation of supercoiled pBR322 DNA at 125 uM after 30 mins by agarose gel electrophoretic analysis
In short: (§1)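 Relaxation assay with 1 U Topo IV and 0.5 µg supercoiled pBR322 DNA in HEPES–KOH pH 7.6 buffer (potassium glutamate, magnesium acetate, DTT, 1 mM ATP, BSA), 37 °C for 30 min. Stopped with chloroform/iso-amyl alcohol (24:1), then run on 1% agarose gel in TAE at 5 V/cm.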

Enterococcus faecalis = experiment: Antimicrobial activity against Enterococcus faecalis ATCC 29212 by two fold microdilution method; assay type: functional
In short: (§2)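 Two-fold broth microdilution in Mueller-Hinton broth. Compound in DMSO added to bacterial culture at 5 × 10^5 cells/ml, starting at 64 µg/ml, then serially doubled down. Incubated at 37 °C overnight and read as OD600. MIC taken as the minimum inhibitory concentration, obtained in at least two independent experiments.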

Staphylococcus aureus [2] = experiment: Antimicrobial activity against methicillin-resistant Staphylococcus aureus isolate 82924 by broth microdilution method; assay type: functional
In short: (§3)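 MRSA clinical isolates from Guangzhou Liuhuaqiao Hospital, China. Tested by two-fold broth dilution in Mueller-Hinton broth from a top concentration of 64 µg/ml. Compound in DMSO was added to culture at 5 × 10^5 cells/ml and serially halved. Plates were incubated at 37 °C overnight with OD600 read-out. MIC came from ≥2 independent experiments.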

Staphylococcus aureus [3] = experiment: Antimicrobial activity against methicillin-resistant Staphylococcus aureus isolate 83160 by broth microdilution method; assay type: functional; in short: as §3
Staphylococcus aureus [4] = experiment: Inhibition of Staphylococcus aureus topoisomerase 4 assessed as decatenation of kDNA at 125 uM after 30 mins by electrophoresis
In short: (§4)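 Decatenation assay with 1 U Topo IV and 200 ng catenated kDNA in HEPES–KOH pH 7.6 buffer (potassium glutamate, magnesium acetate, DTT, 1 mM ATP, BSA), 37 °C for 30 min. Stopped with chloroform/iso-amyl alcohol (24:1), then run on 1% agarose gel in TAE at 10 V/cm.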

[5] = system: Staphylococcus epidermidis; experiment: Antimicrobial activity against Staphylococcus epidermidis ATCC 12228 by two fold microdilution method; assay type: functional; in short: as §2
Escherichia coli [6] = experiment: Inhibition of Escherichia coli DNA gyrase supercoiling activity using pHOT1 DNA as substrate at 100 uM after 60 mins by agarose gel electrophoretic analysis
In short: (§5)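 Supercoiling assay with 1 U DNA gyrase (E. coli or S. aureus) and 0.5 µg relaxed pHOT1 DNA in Tris–HCl pH 7.5 buffer (KCl, MgCl2, DTT, spermidine, 1 mM ATP, glycerol, BSA), ± compound, 37 °C for 60 min. Stopped with proteinase K, run on 1% agarose in TAE at 3 V/cm, stained with Gel Red and imaged under UV.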

Streptococcus = experiment: Antimicrobial activity against hemolytic Streptococcus Group B CMCC 32210 by two fold microdilution method; assay type: functional; in short: as §2
Staphylococcus aureus [7] = experiment: Antimicrobial activity against methicillin-resistant Staphylococcus aureus isolate 071410 by broth microdilution method; assay type: functional; in short: as §3
Staphylococcus aureus [8] = experiment: Antimicrobial activity against methicillin-resistant Staphylococcus aureus isolate 82731 by broth microdilution method; assay type: functional; in short: as §3
Staphylococcus aureus [9] = experiment: Antimicrobial activity against methicillin-resistant Staphylococcus aureus isolate 82896 by broth microdilution method; assay type: functional; in short: as §3
Staphylococcus aureus [10] = experiment: Antimicrobial activity against methicillin-resistant Staphylococcus aureus isolate 071429 by broth microdilution method; assay type: functional; in short: as §3
Staphylococcus aureus [11] = experiment: Antimicrobial activity against methicillin-resistant Staphylococcus aureus isolate 72754 by broth microdilution method; assay type: functional; in short: as §3
Staphylococcus aureus [12] = experiment: Antimicrobial activity against methicillin-resistant Staphylococcus aureus ATCC 43300 by two fold microdilution method; assay type: functional
In short: (§6)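 Two-fold serial dilution in Mueller-Hinton broth, starting at 64 µg/ml. Compound was added as a DMSO solution to bacterial culture at 5 × 10^5 cells/ml, then double-diluted. Plates were incubated overnight at 37 °C and OD600 was read. MIC was taken from at least two independent experiments.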

Pseudomonas aeruginosa = experiment: Antimicrobial activity against Pseudomonas aeruginosa ATCC 27853 by two fold microdilution method; assay type: functional; in short: as §2
[13] = biological target: DNA gyrase (Staphylococcus aureus) (UniProt P0A0K8+P20831); experiment: Inhibition of Staphylococcus aureus DNA gyrase supercoiling activity using pHOT1 DNA as substrate at 125 uM after 60 mins by agarose gel electrophoretic analysis; assay type: protein-complex assay; in short: as §5
Chain of DNA gyrase (Staphylococcus aureus) (P0A0K8 2-644 limits assumed): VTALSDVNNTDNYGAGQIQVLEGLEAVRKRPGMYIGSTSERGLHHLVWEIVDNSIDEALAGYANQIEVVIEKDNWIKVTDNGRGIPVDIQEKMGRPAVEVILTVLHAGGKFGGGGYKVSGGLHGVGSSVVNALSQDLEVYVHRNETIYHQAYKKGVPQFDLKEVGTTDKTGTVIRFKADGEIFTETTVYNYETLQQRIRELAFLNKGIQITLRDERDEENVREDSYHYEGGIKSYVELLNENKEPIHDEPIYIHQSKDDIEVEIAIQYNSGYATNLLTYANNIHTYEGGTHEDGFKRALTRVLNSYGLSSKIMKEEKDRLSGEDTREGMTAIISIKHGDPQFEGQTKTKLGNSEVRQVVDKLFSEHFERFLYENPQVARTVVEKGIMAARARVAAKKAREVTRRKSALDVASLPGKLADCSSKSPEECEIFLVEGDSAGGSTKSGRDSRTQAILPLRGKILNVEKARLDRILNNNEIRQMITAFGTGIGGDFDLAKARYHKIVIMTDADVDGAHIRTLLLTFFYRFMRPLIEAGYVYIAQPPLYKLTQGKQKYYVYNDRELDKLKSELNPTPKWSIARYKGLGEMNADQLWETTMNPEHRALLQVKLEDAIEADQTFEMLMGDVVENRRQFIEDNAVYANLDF
Chain of DNA gyrase (Staphylococcus aureus) (P20831 whole entry partner): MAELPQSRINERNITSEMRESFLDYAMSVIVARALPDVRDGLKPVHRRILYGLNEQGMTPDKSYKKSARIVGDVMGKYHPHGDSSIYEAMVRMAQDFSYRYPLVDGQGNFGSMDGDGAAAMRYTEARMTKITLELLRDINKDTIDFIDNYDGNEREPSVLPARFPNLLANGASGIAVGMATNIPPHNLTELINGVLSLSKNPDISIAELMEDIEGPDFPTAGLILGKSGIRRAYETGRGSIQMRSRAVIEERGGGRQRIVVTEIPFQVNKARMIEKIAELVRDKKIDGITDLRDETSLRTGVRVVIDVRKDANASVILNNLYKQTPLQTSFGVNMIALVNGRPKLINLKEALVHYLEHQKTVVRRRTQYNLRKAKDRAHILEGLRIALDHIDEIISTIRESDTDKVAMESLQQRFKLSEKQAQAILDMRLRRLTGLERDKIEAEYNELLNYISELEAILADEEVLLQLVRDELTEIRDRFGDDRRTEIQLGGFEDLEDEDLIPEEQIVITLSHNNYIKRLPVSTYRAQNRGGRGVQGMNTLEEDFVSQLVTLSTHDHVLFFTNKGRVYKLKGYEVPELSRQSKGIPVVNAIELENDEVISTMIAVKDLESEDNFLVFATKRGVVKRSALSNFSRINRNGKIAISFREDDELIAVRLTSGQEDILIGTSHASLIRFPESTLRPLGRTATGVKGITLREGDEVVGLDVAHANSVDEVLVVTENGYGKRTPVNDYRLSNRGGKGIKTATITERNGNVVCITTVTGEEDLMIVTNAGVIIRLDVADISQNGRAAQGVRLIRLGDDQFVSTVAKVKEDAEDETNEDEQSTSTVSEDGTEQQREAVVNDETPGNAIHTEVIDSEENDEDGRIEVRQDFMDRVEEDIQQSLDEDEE

Escherichia coli [14] = experiment: Inhibition of Escherichia coli topoisomerase 4 assessed as decatenation of kDNA at 25 uM after 30 mins by electrophoresis; in short: as §4
Staphylococcus aureus [15] = experiment: Antimicrobial activity against methicillin-resistant Staphylococcus aureus isolate 80754 by broth microdilution method; assay type: functional; in short: as §3
Staphylococcus aureus [16] = experiment: Ratio of MIC for vancomycin to compound for methicillin-resistant Staphylococcus aureus ATCC 43300 by broth microdilution method; assay type: functional
Staphylococcus aureus [17] = experiment: Antimicrobial activity against methicillin-resistant Staphylococcus aureus isolate 071843 by broth microdilution method; assay type: functional; in short: as §3
Staphylococcus aureus [18] = experiment: Inhibition of Staphylococcus aureus topoisomerase 4-mediated relaxation of supercoiled pBR322 DNA at 1 uM after 30 mins by agarose gel electrophoretic analysis; in short: as §1
Escherichia coli [19] = experiment: Inhibition of Escherichia coli DNA gyrase supercoiling activity using pHOT1 DNA as substrate at 1 uM after 60 mins by agarose gel electrophoretic analysis; in short: as §5
[20] = system: Salmonella enterica subsp. enterica serovar Paratyphi B; experiment: Antimicrobial activity against Salmonella paratyphi B CMCC 50094 by two fold microdilution method; assay type: functional; in short: as §6
Staphylococcus aureus [21] = experiment: Inhibition of Staphylococcus aureus topoisomerase 4-mediated relaxation of supercoiled pBR322 DNA at 25 uM after 30 mins by agarose gel electrophoretic analysis; in short: as §1
Staphylococcus aureus [22] = experiment: Antimicrobial activity against methicillin-resistant Staphylococcus aureus isolate 0441 by broth microdilution method; assay type: functional; in short: as §3
Candida albicans = experiment: Antifungal activity against Candida albicans ATCC 10231 by two fold microdilution method; assay type: functional
Escherichia coli [23] = experiment: Antimicrobial activity against Escherichia coli ATCC 25922 by two fold microdilution method; assay type: functional; in short: as §2
Staphylococcus aureus [24] = experiment: Antimicrobial activity against Staphylococcus aureus ATCC 25923 by two fold microdilution method; assay type: functional; in short: as §6
Staphylococcus aureus [25] = experiment: Antimicrobial activity against methicillin-resistant Staphylococcus aureus isolate 7365 by broth microdilution method; assay type: functional; in short: as §3

Q: What does the source list for `CCOC(=O)c1c2c(n3cc(Br)ccc13)C(=O)c1ncccc1C2=O`?
A: inhibition (Escherichia coli [1]): inactive; MIC (Enterococcus faecalis): 0.016 µg/mL (≈ 0.0401 µM); MIC (Staphylococcus aureus [2]): 0.032 µg/mL (≈ 0.0802 µM); MIC (Staphylococcus aureus [3]): 0.016 µg/mL (≈ 0.0401 µM); inhibition (Staphylococcus aureus [4]): 84%; MIC [5]: 0.063 µg/mL (≈ 0.158 µM); inhibition (Escherichia coli [6]): 98%; MIC (Streptococcus): 0.031 µg/mL (≈ 0.0777 µM); MIC (Staphylococcus aureus [7]): 0.032 µg/mL (≈ 0.0802 µM); MIC (Staphylococcus aureus [8]): 0.016 µg/mL (≈ 0.0401 µM); MIC (Staphylococcus aureus [9]): 0.032 µg/mL (≈ 0.0802 µM); MIC (Staphylococcus aureus [10]): 0.016 µg/mL (≈ 0.0401 µM); MIC (Staphylococcus aureus [11]): 0.016 µg/mL (≈ 0.0401 µM); MIC (Staphylococcus aureus [12]): 0.063 µg/mL (≈ 0.158 µM); MIC (Pseudomonas aeruginosa): > 64 µg/mL; inhibition [13]: inactive; inhibition (Escherichia coli [14]): Active; MIC (Staphylococcus aureus [15]): 0.063 µg/mL (≈ 0.158 µM); Ratio (Staphylococcus aureus [16]): 16; MIC (Staphylococcus aureus [17]): 0.016 µg/mL (≈ 0.0401 µM); inhibition (Staphylococcus aureus [18]): Active; inhibition (Escherichia coli [19]): 78%; MIC [20]: 64 µg/mL (≈ 160 µM); inhibition (Staphylococcus aureus [21]): Active; MIC (Staphylococcus aureus [22]): 0.032 µg/mL (≈ 0.0802 µM); MIC (Candida albicans): > 64 µg/mL; MIC (Escherichia coli [23]): > 64 µg/mL; MIC (Staphylococcus aureus [24]): 0.063 µg/mL (≈ 0.158 µM); MIC (Staphylococcus aureus [25]): 0.063 µg/mL (≈ 0.158 µM)
